# Source: the array DNA melting data of Ke et al. (doi:10.1101/2024.01.08.574731)
# Tests used:
# [1] = folding enthalpy; higher = less favourable; fluorescence melt of hairpins on a sequencing array, two-state fit; details: sodium 0.088 M
# Summary of the method: (§1)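 Folding enthalpy and melting temperature were estimated with bootstrapped two-state fits and combined across four replicates by inverse-variance weighting, with fitted temperatures raised by 9.35 °C to match UV melts. The data were Cy3 fluorescence of library hairpins, with annealed Cy3 and quencher oligos, on a sequenced MiSeq flow cell in 50 mM Na-HEPES pH 8.0, 25 mM NaCl, imaged in 2.5 °C steps up to 60 °C and normalised to pre-quench Cy3 and control constructs.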
# [2] = melting temperature; fluorescence melt of hairpins on a sequencing array, two-state fit, raised by 9.35 °C to match UV melts; details: sodium 0.088 M
# Summary of the method: as §1
sequence,measurement,setting,value
GAGATTCCGAAAGGACTC (((..(((....)))))),folding enthalpy,[1],-12.2 kcal/mol
same,Tm,[2],30.5 °C
GAATCGCGAAAGCGCTTC (((.(((....))).))),folding enthalpy,[1],-18.1 kcal/mol
same,Tm,[2],43.2 °C
GATCGGCATCCCGATC ((((((....)))))),folding enthalpy,[1],-40.9 kcal/mol
same,Tm,[2],54.1 °C
GTGTACGAAAGTAGTCAC ((((((....)))..))),folding enthalpy,[1],-12.2 kcal/mol
same,Tm,[2],30.9 °C
GCTCGGCGAAAGCCCAGC (((.(((....))).))),folding enthalpy,[1],-42.5 kcal/mol
same,Tm,[2],44.2 °C
GATCTTTCGAAAGATC ((((((....)))))),folding enthalpy,[1],-40.8 kcal/mol
same,Tm,[2],49.3 °C
GGTAATCGAAAGATCACC (((.(((....))).))),folding enthalpy,[1],-25.6 kcal/mol
same,Tm,[2],39.2 °C
GCATCCGAAAGGACCTGC ((((((....)))..))),folding enthalpy,[1],-12.9 kcal/mol
same,Tm,[2],30 °C
GCCCTGCGAAAGCGCGGC (((..((....))..))),folding enthalpy,[1],-21.5 kcal/mol
same,Tm,[2],54.5 °C
GCGACCCATCGC ((((....)))),folding enthalpy,[1],-19.5 kcal/mol
same,Tm,[2],52.2 °C
CGGCCGGAAACGGTTCCG ((((((....)))..))),folding enthalpy,[1],-21.6 kcal/mol
same,Tm,[2],41.1 °C
GATCTCTTAAGAGATC ((((((....)))))),folding enthalpy,[1],-37.3 kcal/mol
same,Tm,[2],54.2 °C
GGGCCACCGAAAGGTCCC (((..(((....)))))),folding enthalpy,[1],-17.8 kcal/mol
same,Tm,[2],41.3 °C
GCGGTATCCCGC ((((....)))),folding enthalpy,[1],-30.5 kcal/mol
same,Tm,[2],53.5 °C
GCGTAAGTACGC ((((....)))),folding enthalpy,[1],-23.9 kcal/mol
same,Tm,[2],52.9 °C
GACCCCGGAAACGAGGTC ((((.((....)).)))),folding enthalpy,[1],-36.9 kcal/mol
same,Tm,[2],48 °C
GTGGCGGGAAACCGCTGC (..((((....))))..),folding enthalpy,[1],-15.4 kcal/mol
same,Tm,[2],47.9 °C
GGACGAGGAAACTCGTCC (((((((....))))))),folding enthalpy,[1],-44.4 kcal/mol
same,Tm,[2],68.8 °C
GATCGACATCTCGATC ((((((....)))))),folding enthalpy,[1],-36 kcal/mol
same,Tm,[2],50.3 °C
GAGCCCCGAAAGGGCCTC (((.(((....))).))),folding enthalpy,[1],-14.6 kcal/mol
same,Tm,[2],47.3 °C
GTGGAGACGAAAGTCCAC (((..(((....)))))),folding enthalpy,[1],-22.8 kcal/mol
same,Tm,[2],47.6 °C
GCCGTGGCGAAAGCCGGC (((..(((....)))))),folding enthalpy,[1],-21.4 kcal/mol
same,Tm,[2],62.8 °C
GTCTCCACGAAAGTGGAC (((..(((....)))))),folding enthalpy,[1],-7.36 kcal/mol
same,Tm,[2],32.2 °C
GTTAGCGAAAGCTTAAC ((((((....))).))),folding enthalpy,[1],-13.9 kcal/mol
same,Tm,[2],42.8 °C
GATCCTCCTCAGGATC ((((((....)))))),folding enthalpy,[1],-45.2 kcal/mol
same,Tm,[2],50.2 °C
GTCCTAGGAAACTAGGAC (((((((....))))))),folding enthalpy,[1],-51 kcal/mol
same,Tm,[2],57.2 °C
GTGTTAGAAATAACAC ((((((....)))))),folding enthalpy,[1],-28.6 kcal/mol
same,Tm,[2],47.1 °C
GAGACGACGAAAGTCCTC (((..(((....)))))),folding enthalpy,[1],-16.7 kcal/mol
same,Tm,[2],26.8 °C
GATCAAATGGTTGATC ((((((....)))))),folding enthalpy,[1],-28.5 kcal/mol
same,Tm,[2],39.6 °C
GATCTTACTCAAGATC ((((((....)))))),folding enthalpy,[1],-33.5 kcal/mol
same,Tm,[2],42.3 °C
GGGTTTGGAAACAAACTC (.(((((....))))).),folding enthalpy,[1],-29.8 kcal/mol
same,Tm,[2],46.6 °C
GATCAGGGGGCTGATC ((((((....)))))),folding enthalpy,[1],-38.3 kcal/mol
same,Tm,[2],49.7 °C
GGTGAGGGAAACCTCATC (.(((((....))))).),folding enthalpy,[1],-25.1 kcal/mol
same,Tm,[2],48.5 °C
GTACGAGAAATCGTAC ((((((....)))))),folding enthalpy,[1],-38.2 kcal/mol
same,Tm,[2],54.3 °C
GATCCCAGAGGGGATC ((((((....)))))),folding enthalpy,[1],-32.2 kcal/mol
same,Tm,[2],60.9 °C
GATCCGCAGCGGATC ((((((...)))))),folding enthalpy,[1],-54.5 kcal/mol
same,Tm,[2],54.8 °C
GGACACGAAAGTGACTCC ((((((....)))..))),folding enthalpy,[1],-14.2 kcal/mol
same,Tm,[2],40.6 °C
GGAGGAGGAAACCCCTCC (((((.(....).))))),folding enthalpy,[1],-26.7 kcal/mol
same,Tm,[2],48.1 °C
GTGGTTCGAAAGAAACAC (((.(((....))).))),folding enthalpy,[1],-48.8 kcal/mol
same,Tm,[2],55.8 °C
GATCTGCATACAGATC ((((((....)))))),folding enthalpy,[1],-43.2 kcal/mol
same,Tm,[2],52.1 °C
GAGGATGGAAACATCTTC ((.((((....)))).)),folding enthalpy,[1],-27.1 kcal/mol
same,Tm,[2],38.1 °C
GCGAGGCGAAAGCAACGC (((..((....))..))),folding enthalpy,[1],-21.6 kcal/mol
same,Tm,[2],61.8 °C
GCTATGGGAAACCATAAC (.(((((....))))).),folding enthalpy,[1],-12.8 kcal/mol
same,Tm,[2],28.7 °C
GCTACGCGAAAGCCTTGC ((.(.((....)).).)),folding enthalpy,[1],-9.85 kcal/mol
same,Tm,[2],29.6 °C
GCGTTATTACGC ((((....)))),folding enthalpy,[1],-26 kcal/mol
same,Tm,[2],53.9 °C
GTCGTCGAAAGACAAGAC ((((((....)))..))),folding enthalpy,[1],-20 kcal/mol
same,Tm,[2],44.7 °C
GATCGGTGACCGATC ((((((...)))))),folding enthalpy,[1],-38.7 kcal/mol
same,Tm,[2],55.5 °C
GTGGTACGAAAGTATCAC (((.(((....))).))),folding enthalpy,[1],-47.3 kcal/mol
same,Tm,[2],54.2 °C
GAGGGGCGAAAGCCGCTC (((.(((....))).))),folding enthalpy,[1],-30.6 kcal/mol
same,Tm,[2],69.3 °C
GTAGCACGAAAGTGGTAC (((.(((....))).))),folding enthalpy,[1],-33.7 kcal/mol
same,Tm,[2],60.9 °C
GCGTTTGGACGC ((((....)))),folding enthalpy,[1],-19.2 kcal/mol
same,Tm,[2],54.2 °C
CGACCGGAAACGGATTCG ((((((....)))..))),folding enthalpy,[1],-16.2 kcal/mol
same,Tm,[2],33.6 °C
GCATCCCGAAAGGGCTGC (((.(((....))).))),folding enthalpy,[1],-36.2 kcal/mol
same,Tm,[2],56.2 °C
CGAAAGCGGAAACGCTCG (((..(((....)))))),folding enthalpy,[1],-18.2 kcal/mol
same,Tm,[2],43.5 °C
CGAACCGGAAACGGATCG (((.(((....))).))),folding enthalpy,[1],-27.6 kcal/mol
same,Tm,[2],51.6 °C
GCGCTCACGAAAGTGCGC (((..(((....)))))),folding enthalpy,[1],-37.8 kcal/mol
same,Tm,[2],60 °C
GTGCACGGAAACGTGTGC (..((((....))))..),folding enthalpy,[1],-27.7 kcal/mol
same,Tm,[2],50.2 °C
CGGGCGGAAACGCCCCG ((((((....))).))),folding enthalpy,[1],-8.53 kcal/mol
same,Tm,[2],59.6 °C
GCCAGCGAAAGCTGTGGC ((((((....)))..))),folding enthalpy,[1],-15.1 kcal/mol
same,Tm,[2],56.6 °C
GGAATAGGAAACTATTTC (.(((((....))))).),folding enthalpy,[1],-29.1 kcal/mol
same,Tm,[2],30.6 °C
GTCGTAGAAATACGAC ((((((....)))))),folding enthalpy,[1],-38 kcal/mol
same,Tm,[2],56 °C
GGGAAACGAAAGTTCCC (((.(((....)))))),folding enthalpy,[1],-28 kcal/mol
same,Tm,[2],53.4 °C
GCAAGCGAAAGCTAATGC ((((((....)))..))),folding enthalpy,[1],-15.5 kcal/mol
same,Tm,[2],39.4 °C
GCTATGCGAAAGCACAGC (((.(((....))).))),folding enthalpy,[1],-39.7 kcal/mol
same,Tm,[2],48.7 °C
GCTGTGCGAAAGCATAGC (((.(((....))).))),folding enthalpy,[1],-57.9 kcal/mol
same,Tm,[2],59.4 °C
GCGTCATCGAAAGATCGC (((..(((....)))))),folding enthalpy,[1],-24.4 kcal/mol
same,Tm,[2],44 °C
GCAACGGGAAACCATCGC ((.(.((....)).).)),folding enthalpy,[1],-12.5 kcal/mol
same,Tm,[2],27 °C
GGCACCGAAAGGTCTGCC ((((((....)))..))),folding enthalpy,[1],-22.2 kcal/mol
same,Tm,[2],48.4 °C
GAATCCGAAAGGATTC ((((((....)))))),folding enthalpy,[1],-37 kcal/mol
same,Tm,[2],66.5 °C
